Reference: ChEMBL document CHEMBL4513216, “Probing the Open Global Health Chemical Diversity Library for Multistage-Active Starting Points for Next-Generation Antimalarials” (ACS Infect Dis, 2020)

Experiment: Toxicity liver stage against HepG2, at 10uM
Type: cell-based
Parameters: test concentration 10 uM, cell line HepG2-A16-CD81EGFP
Conditions: human, HepG2-A16-CD81EGFP cells; read-out: INHIBITION
Outline: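 Uninfected HepG2-A16-CD81EGFP cells, 3 × 10^3 per well, 1536-well, plated on prespotted compound at 10 μM final, parasite-free screening media added to match infected plates; puromycin 10 μM positive, DMSO 0.5% negative; run in parallel with 48 h PbLuc assay at 37 °C, 5% CO2; viability by CellTiter-Glo luminescence, normalized to controls.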

Structure (SMILES)	cytotoxicity at 10 µM [%]
O=C(c1ccc(F)cc1F)N1CC[C@H](O)[C@@H](N2CCOCC2)CC1	2.62
Cc1nc(C)n(CC2CCCN2Cc2cscn2)n1 (centres undefined)	-2.05
Cc1cc(N(C)Cc2noc(C)n2)n2nc(C)c(C)c2n1	14.4
CC(C)c1ccc(CNC(C)c2ccc(S(C)(=O)=O)cc2)cc1 (centres undefined)	13.9
CN(C)C(=O)COCC1C[C@@H]2OCCN(Cc3ccco3)[C@H]2C1 (some centres undefined)	11.9
Cc1ccc(CN2CCOC3(CCCN(C(=O)c4ccco4)C3)C2)s1 (centres undefined)	-10.3
CC(C)Nc1nc2c(s1)C(=O)CN(CC1CC1)C2	-10.1
CCCN(C(=O)c1ccc(-n2ccnn2)cc1)c1cccnc1	13.8
CCOc1ccccc1-c1noc(CN2CCCC(O)C2)n1 (centres undefined)	-3.85
CCc1c(O)nc(SCC(=O)c2ccccc2)n(-c2ccccc2)c1=O	3.19
CC(c1cccnc1)N1CCN(CCO)CC1 (centres undefined)	-3.21
O=C(c1ccnnc1)N1C[C@H]2CCC[C@@]2(COCc2ccccn2)C1	-78.7
CN1C(=O)CO[C@H](c2ccc(NC(=O)c3cccc(F)c3)cc2)[C@H]1CO	10
Cn1cc(C(=O)CC2CCCN2C(=O)c2cncc3ccccc23)cn1 (centres undefined)	4.11
Cc1cc(C)nc(CN(C)C(=O)C(c2cccnc2)N2CCCC2)c1 (centres undefined)	-45.4
Cc1cc(C)nc(N2CCC(OCCN3CCCCC3)C2)n1 (centres undefined)	-53.6
COc1ccc(Cc2ncc3c(n2)CN(C(=O)CCO)C3)cc1	2.37
CC(C)(C)c1cc(CN2C[C@@H]3CC[C@H]2CN(Cc2ccccn2)C3)n[nH]1	-0.123
CN1CCN(Cc2ccoc2)Cc2cccnc21	0.899
Cn1ccnc1CN(CCO)C(=O)c1cnc2ccccc2c1	1.39
CC(C)N1CCC(C(=O)N[C@H](C(=O)O)c2cccc(F)c2F)CC1	2.59
Cc1cc(CN2CCC(CNS(=O)(=O)c3ccc(Br)s3)CC2)c(C)o1	-2.72
Brc1cc2c(cc1CN1CCC(N3CCCCC3)CC1)OCCO2	50.1
COc1cccc(-c2cc(C3CCCNC3)ccn2)c1 (centres undefined)	0.207
CN1CCN(C(=O)c2cc(C#N)cn2C)c2ccccc2C1	5.45
CCS(=O)(=O)N1CC[C@H]2CO[C@H](CN(C)C)[C@H]2C1	-72
Cc1ccc(CN2CCc3c(COC(C)C)nn(C)c3C2)s1	0.661

Structure (SMILES)	cytotoxicity at 10 µM [%]
Cn1nccc1C1CCN(Cc2csc(-c3ncccn3)n2)CC1	-1.91
CN(Cc1ccsc1)C(=O)Nc1ccc(S(C)(=O)=O)nc1	3.28
O=S(=O)(C1CC1)N1CCC2(CN(c3ccccn3)C2)C1	5.25
CS(=O)(=O)NC1CCN(Cc2ccc(OCc3ccccn3)cc2)CC1	1.63
Cc1cc(C)n(CC(C)CNC(=O)NCc2csc(C)n2)n1 (centres undefined)	11
CC(C)NC[C@H]1COCc2nc3cccnc3n21	-5.38
CCCc1cc(NC2CCc3ncnn3C2)n2ncnc2n1 (centres undefined)	-4.17
CCO[C@@H]1CC[C@H]2[C@H]1OCCN2C(=O)c1nn(C)c2ccccc12	-2.69
Cc1cnc(CN(Cc2cccc(O)c2)CC2CC2)cn1	16.7
CCNC(=O)NCCc1csc(N2CCCC2)n1	-4.63
Cc1nc(CN2CCCC(CCc3ccc(F)c(F)c3)C2)c[nH]1 (centres undefined)	-10.4
Cc1cccc(=O)n1CCC(=O)N(C)Cc1cccc2ncccc12	0.66
CCN(CC)S(=O)(=O)CCNc1ncnc2cc(F)c(F)cc12	25.9
COc1cc(N2CC[C@@H]3[C@@H](CC2)OCCN3CC2CC2)ncn1	-107
Cn1cc(C(=O)N2CCCC(c3cnccn3)C2)cn1 (centres undefined)	-10.5
CN(Cc1ccccc1)C(=O)CCNS(=O)(=O)c1cccnc1	-1.24
Cn1cc(NS(=O)(=O)c2ccc(OC(F)(F)F)cc2)ccc1=O	33.4
CC(C)c1noc(C(C)S(=O)(=O)Cc2nc(C3CC3)no2)n1 (centres undefined)	-0.828
Cc1cc(NCCSc2nccn2C)n2ncnc2n1	17.5
Clc1cccc(OCCCN2CCOC(Cn3cncn3)C2)c1 (centres undefined)	-3.78
COc1ccc(CN(C)c2ncc(S(N)(=O)=O)s2)c(OC)c1	-2.03
Cc1nn(C)c(C)c1CC(=O)N1CCC(Nc2cccnn2)CC1	-8.8
CC(C1CC1)N(CC(=O)NC(=O)NC1CC1)C1CC1 (centres undefined)	4.84
COCC1CN(C(=O)[C@H]2CCCO2)Cc2nnn(CC3CC3)c21 (some centres undefined)	-1.59
Cc1ncncc1C(=O)NCCN1CCC(C)CC1	-8.76
CCN(CC)CCn1cc(NC2CCSCC2)cn1	2.5
COc1ccc(CNc2nc(C3CC3)nc3c(C)nn(C)c23)cc1	5.4
